Values after ≈ are worked out from the molar mass of the structure shown.
Tests used:
Type in all cases: functional
Streptococcus pneumoniae [1] = test: Antimicrobial activity against drug-resistant Streptococcus pneumoniae isolate 3009 after 50 passages by multi-step resistance selection technique
Method in brief: (§1)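 Daily serial passage in subinhibitory drug levels in 1 ml cation-adjusted Mueller-Hinton broth with 5% lysed horse blood; fresh broth for tigecycline. Each day, 10 μl were taken from the tube one to two dilutions below the MIC whose turbidity matched the growth control, and used to set the next MIC. […] MIC by macrodilution.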

Streptococcus pneumoniae [2] = test: Antimicrobial activity against drug-resistant Streptococcus pneumoniae isolate 1635 after 49 passages with clarithromycin measured after 10 antibiotic-free subculture by multi-step resistance selection technique
Streptococcus pneumoniae [3] = test: Antimicrobial activity against drug-resistant Streptococcus pneumoniae isolate 3009 after 25 passages with clarithromycin measured after 10 antibiotic-free subculture by multi-step resistance selection technique
Streptococcus pneumoniae [4] = test: Antimicrobial activity against drug-resistant Streptococcus pneumoniae isolate 1077 after 49 passages with clindamycin measured after 10 antibiotic-free subculture by multi-step resistance selection technique
Streptococcus pneumoniae [5] = test: Antimicrobial activity against drug-resistant Streptococcus pneumoniae isolate 3665 after 38 passages with moxifloxacin measured after 10 antibiotic-free subculture by multi-step resistance selection technique
Streptococcus pneumoniae [6] = test: Antimicrobial activity against drug-resistant Streptococcus pneumoniae isolate 24 after 14 passages with Telithromycin measured after 10 antibiotic-free subculture by multi-step resistance selection technique
Method in brief: (§2)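 Mutants selected by daily broth passage in subinhibitory drug in cation-adjusted Mueller-Hinton broth with 5% lysed horse blood. Stability was tested by 10 daily passages on blood agar without antibiotic, then macrodilution MIC.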

Streptococcus pneumoniae [7] = test: Antimicrobial activity against drug-resistant Streptococcus pneumoniae isolate 3676 after 44 passages with clarithromycin measured after 10 antibiotic-free subculture by multi-step resistance selection technique
Streptococcus pneumoniae [8] = test: Antimicrobial activity against drug-resistant Streptococcus pneumoniae isolate 1635 after 14 passages with azithromycin measured after 10 antibiotic-free subculture by multi-step resistance selection technique; method in brief: as §2
Streptococcus pneumoniae [9] = test: Antimicrobial activity against drug-resistant Streptococcus pneumoniae isolate 2527 after 50 passages by multi-step resistance selection technique; method in brief: as §1
Streptococcus pneumoniae [10] = test: Antimicrobial activity against drug-resistant Streptococcus pneumoniae isolate 3665 by NCCLS M7-A7 method
Streptococcus pneumoniae [11] = test: Antimicrobial activity against drug-resistant Streptococcus pneumoniae isolate 24 by NCCLS M7-A7 method
Streptococcus pneumoniae [12] = test: Antimicrobial activity against drug-resistant Streptococcus pneumoniae isolate 2527 after 14 passages with gemifloxacin measured after 10 antibiotic-free subculture by multi-step resistance selection technique; method in brief: as §2
Streptococcus pneumoniae [13] = test: Antimicrobial activity against drug-resistant Streptococcus pneumoniae isolate 3243 after 33 passages with azithromycin measured after 10 antibiotic-free subculture by multi-step resistance selection technique; method in brief: as §2
Streptococcus pneumoniae [14] = test: Antimicrobial activity against drug-resistant Streptococcus pneumoniae isolate 1635 by NCCLS M7-A7 method
Streptococcus pneumoniae [15] = test: Antimicrobial activity against drug-resistant Streptococcus pneumoniae isolate 1076 by NCCLS M7-A7 method
Streptococcus pneumoniae [16] = test: Antimicrobial activity against drug-resistant Streptococcus pneumoniae isolate 1635 after 50 passages by multi-step resistance selection technique
Method in brief: (§3)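 Daily serial passage in subinhibitory drug levels in 1 ml cation-adjusted Mueller-Hinton broth with 5% lysed horse blood; fresh broth for tigecycline. Each day, 10 μl were taken from the tube one to two dilutions below the MIC whose turbidity matched the growth control, and used to set the next MIC. MIC by macrodilution.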

Streptococcus pneumoniae [17] = test: Antimicrobial activity against drug-resistant Streptococcus pneumoniae isolate 3676 after 14 passages with Telithromycin measured after 10 antibiotic-free subculture by multi-step resistance selection technique
Streptococcus pneumoniae [18] = test: Antimicrobial activity against drug-resistant Streptococcus pneumoniae isolate 3413 after 30 passages with Telithromycin measured after 10 antibiotic-free subculture by multi-step resistance selection technique; method in brief: as §2
Streptococcus pneumoniae [19] = test: Antimicrobial activity against drug-resistant Streptococcus pneumoniae isolate 3274 by NCCLS M7-A7 method
Streptococcus pneumoniae [20] = test: Antimicrobial activity against drug-resistant Streptococcus pneumoniae isolate 3413 by NCCLS M7-A7 method
Streptococcus pneumoniae [21] = test: Antimicrobial activity against drug-resistant Streptococcus pneumoniae isolate 2527 by NCCLS M7-A7 method
Streptococcus pneumoniae [22] = test: Antimicrobial activity against drug-resistant Streptococcus pneumoniae isolate 37 after 14 passages with Telithromycin measured after 10 antibiotic-free subculture by multi-step resistance selection technique
Streptococcus pneumoniae [23] = test: Antimicrobial activity against drug-resistant Streptococcus pneumoniae isolate 3009 after 19 passages with moxifloxacin measured after 10 antibiotic-free subculture by multi-step resistance selection technique; method in brief: as §2
Streptococcus pneumoniae [24] = test: Antimicrobial activity against drug-resistant Streptococcus pneumoniae isolate 3243 after 29 passages with Telithromycin measured after 10 antibiotic-free subculture by multi-step resistance selection technique; method in brief: as §2
Streptococcus pneumoniae [25] = test: Antimicrobial activity against drug-resistant Streptococcus pneumoniae isolate 1635 after 14 passages with clindamycin measured after 10 antibiotic-free subculture by multi-step resistance selection technique
Streptococcus pneumoniae [26] = test: Antimicrobial activity against drug-resistant Streptococcus pneumoniae isolate 1077 by NCCLS M7-A7 method
Streptococcus pneumoniae [27] = test: Antimicrobial activity against drug-resistant Streptococcus pneumoniae isolate 1077 after 29 passages with azithromycin measured after 10 antibiotic-free subculture by multi-step resistance selection technique; method in brief: as §2
Streptococcus pneumoniae [28] = test: Antimicrobial activity against drug-resistant Streptococcus pneumoniae isolate 3009 by NCCLS M7-A7 method
Streptococcus pneumoniae [29] = test: Antimicrobial activity against drug-resistant Streptococcus pneumoniae isolate 3676 by NCCLS M7-A7 method
Streptococcus pneumoniae [30] = test: Antimicrobial activity against drug-resistant Streptococcus pneumoniae isolate 37 by NCCLS M7-A7 method
Streptococcus pneumoniae [31] = test: Antimicrobial activity against drug-resistant Streptococcus pneumoniae isolate 3665 after 26 passages with clarithromycin measured after 10 antibiotic-free subculture by multi-step resistance selection technique
Streptococcus pneumoniae [32] = test: Antimicrobial activity against drug-resistant Streptococcus pneumoniae isolate 3009 after 18 passages with levofloxacin measured after 10 antibiotic-free subculture by multi-step resistance selection technique; method in brief: as §2
Streptococcus pneumoniae [33] = test: Antimicrobial activity against drug-resistant Streptococcus pneumoniae isolate 3676 after 50 passages with moxifloxacin measured after 10 antibiotic-free subculture by multi-step resistance selection technique
Streptococcus pneumoniae [34] = test: Antimicrobial activity against drug-resistant Streptococcus pneumoniae isolate 1076 after 35 passages with moxifloxacin measured after 10 antibiotic-free subculture by multi-step resistance selection technique; method in brief: as §2
Streptococcus pneumoniae [35] = test: Antimicrobial activity against drug-resistant Streptococcus pneumoniae isolate 2527 after 20 passages with azithromycin measured after 10 antibiotic-free subculture by multi-step resistance selection technique; method in brief: as §2
Streptococcus pneumoniae [36] = test: Antimicrobial activity against drug-resistant Streptococcus pneumoniae isolate 3274 after 50 passages by multi-step resistance selection technique; method in brief: as §3
Streptococcus pneumoniae [37] = test: Antimicrobial activity against drug-resistant Streptococcus pneumoniae isolate 3413 after 50 passages by multi-step resistance selection technique; method in brief: as §3
Streptococcus pneumoniae [38] = test: Antimicrobial activity against drug-resistant Streptococcus pneumoniae isolate 3665 after 50 passages by multi-step resistance selection technique
Method in brief: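 Daily serial passage in broth at subinhibitory drug levels: 1 ml cation-adjusted Mueller-Hinton broth with 5% lysed horse blood; fresh broth for tigecycline. Each day 10 μl inoculum taken from the tube one to two dilutions below MIC matching growth-control turbidity, used to set next MIC. Continued until ≥8-fold MIC rise, minimum 14, maximum 50 passages; MIC read by macrodilution.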

Streptococcus pneumoniae [39] = test: Antimicrobial activity against drug-resistant Streptococcus pneumoniae isolate 1076 after 50 passages by multi-step resistance selection technique; method in brief: as §1
Streptococcus pneumoniae [40] = test: Antimicrobial activity against drug-resistant Streptococcus pneumoniae isolate 1077 after 50 passages by multi-step resistance selection technique; method in brief: as §3

| Structure (SMILES) | MIC (Streptococcus pneumoniae [1]) [µg/mL] | MIC (Streptococcus pneumoniae [2]) [µg/mL] | MIC (Streptococcus pneumoniae [3]) [µg/mL] | MIC (Streptococcus pneumoniae [4]) [µg/mL] | MIC (Streptococcus pneumoniae [5]) [µg/mL] | MIC (Streptococcus pneumoniae [6]) [µg/mL] | MIC (Streptococcus pneumoniae [7]) [µg/mL] | MIC (Streptococcus pneumoniae [8]) [µg/mL] | MIC (Streptococcus pneumoniae [9]) [µg/mL] | MIC (Streptococcus pneumoniae [10]) [µg/mL] | MIC (Streptococcus pneumoniae [11]) [µg/mL] | MIC (Streptococcus pneumoniae [12]) [µg/mL] | MIC (Streptococcus pneumoniae [13]) [µg/mL] | MIC (Streptococcus pneumoniae [14]) [ng/mL] | MIC (Streptococcus pneumoniae [15]) [µg/mL] | MIC (Streptococcus pneumoniae [16]) [µg/mL] | MIC (Streptococcus pneumoniae [17]) [µg/mL] | MIC (Streptococcus pneumoniae [18]) [µg/mL] | MIC (Streptococcus pneumoniae [19]) [µg/mL] | MIC (Streptococcus pneumoniae [20]) [µg/mL] | other results |
| --- | --- | --- | --- | --- | --- | --- | --- | --- | --- | --- | --- | --- | --- | --- | --- | --- | --- | --- | --- | --- | --- |
| CC[C@H]1OC(=O)[C@H](C)C(=O)[C@H](C)[C@@H](O[C@@H]2O[C@H](C)C[C@H](N(C)C)[C@H]2O)[C@](C)(OC)C[C@@H](C)C(=O)[C@H](C)[C@H]2N(CCCCn3cnc(-c4cccnc4)c3)C(=O)O[C@]12C [TELITHROMYCIN] | 0.03 (≈ 0.0369 µM) | 0.016 (≈ 0.0197 µM) | 0.06 (≈ 0.0739 µM) | 0.06 (≈ 0.0739 µM) | 0.125 (≈ 0.154 µM) | 16 (≈ 19.7 µM) | 0.03 (≈ 0.0369 µM) | 0.004 (≈ 0.00493 µM) | 0.016 (≈ 0.0197 µM) | 0.125 (≈ 0.154 µM) | 0.25 (≈ 0.308 µM) | 0.004 (≈ 0.00493 µM) | 0.06 (≈ 0.0739 µM) | 4 (≈ 0.00493 µM) | 0.5 (≈ 0.616 µM) | 0.008 (≈ 0.00985 µM) | 0.06 (≈ 0.0739 µM) | 0.5 (≈ 0.616 µM) | 0.004 (≈ 0.00493 µM) | 0.03 (≈ 0.0369 µM) | MIC (Streptococcus pneumoniae [21]): 4 ng/mL (≈ 0.00493 µM); MIC (Streptococcus pneumoniae [22]): 8 µg/mL (≈ 9.85 µM); MIC (Streptococcus pneumoniae [23]): 0.008 µg/mL (≈ 0.00985 µM); MIC (Streptococcus pneumoniae [24]): 0.06 µg/mL (≈ 0.0739 µM); MIC (Streptococcus pneumoniae [25]): 0.008 µg/mL (≈ 0.00985 µM); MIC (Streptococcus pneumoniae [26]): 4 ng/mL (≈ 0.00493 µM); MIC (Streptococcus pneumoniae [27]): 0.125 µg/mL (≈ 0.154 µM); MIC (Streptococcus pneumoniae [28]): 0.016 µg/mL (≈ 0.0197 µM); MIC (Streptococcus pneumoniae [29]): 0.06 µg/mL (≈ 0.0739 µM); MIC (Streptococcus pneumoniae [30]): 0.25 µg/mL (≈ 0.308 µM); MIC (Streptococcus pneumoniae [31]): 0.06 µg/mL (≈ 0.0739 µM); MIC (Streptococcus pneumoniae [32]): 0.016 µg/mL (≈ 0.0197 µM); MIC (Streptococcus pneumoniae [33]): 0.06 µg/mL (≈ 0.0739 µM); MIC (Streptococcus pneumoniae [34]): 1 µg/mL (≈ 1.23 µM); MIC (Streptococcus pneumoniae [35]): 0.03 µg/mL (≈ 0.0369 µM) |
| CN(C)c1cc(NC(=O)CNC(C)(C)C)c(O)c2c1C[C@H]1C[C@H]3[C@H](N(C)C)C(O)=C(C(N)=O)C(=O)[C@@]3(O)C(O)=C1C2=O [TIGECYCLINE] | 0.016 (≈ 0.0273 µM) | 0.016 (≈ 0.0273 µM) | 0.03 (≈ 0.0512 µM) | 0.03 (≈ 0.0512 µM) | 0.03 (≈ 0.0512 µM) | 0.03 (≈ 0.0512 µM) | 0.03 (≈ 0.0512 µM) | 0.03 (≈ 0.0512 µM) | 0.016 (≈ 0.0273 µM) | 0.016 (≈ 0.0273 µM) | 0.03 (≈ 0.0512 µM) | 0.03 (≈ 0.0512 µM) | 0.06 (≈ 0.102 µM) | 16 (≈ 0.0273 µM) | 0.03 (≈ 0.0512 µM) | 0.03 (≈ 0.0512 µM) | 0.03 (≈ 0.0512 µM) | 0.03 (≈ 0.0512 µM) | 0.03 (≈ 0.0512 µM) | 0.016 (≈ 0.0273 µM) | MIC (Streptococcus pneumoniae [36]): 0.03 µg/mL (≈ 0.0512 µM); MIC (Streptococcus pneumoniae [37]): 0.03 µg/mL (≈ 0.0512 µM); MIC (Streptococcus pneumoniae [21]): 16 ng/mL (≈ 0.0273 µM); MIC (Streptococcus pneumoniae [22]): 0.03 µg/mL (≈ 0.0512 µM); MIC (Streptococcus pneumoniae [23]): 0.06 µg/mL (≈ 0.102 µM); MIC (Streptococcus pneumoniae [38]): 0.016 µg/mL (≈ 0.0273 µM); MIC (Streptococcus pneumoniae [24]): 0.03 µg/mL (≈ 0.0512 µM); MIC (Streptococcus pneumoniae [25]): 0.03 µg/mL (≈ 0.0512 µM); MIC (Streptococcus pneumoniae [26]): 16 ng/mL (≈ 0.0273 µM); MIC (Streptococcus pneumoniae [39]): 0.03 µg/mL (≈ 0.0512 µM); MIC (Streptococcus pneumoniae [27]): 0.03 µg/mL (≈ 0.0512 µM); MIC (Streptococcus pneumoniae [29]): 0.016 µg/mL (≈ 0.0273 µM); MIC (Streptococcus pneumoniae [30]): 0.016 µg/mL (≈ 0.0273 µM); MIC (Streptococcus pneumoniae [31]): 0.03 µg/mL (≈ 0.0512 µM); MIC (Streptococcus pneumoniae [40]): 0.016 µg/mL (≈ 0.0273 µM); MIC (Streptococcus pneumoniae [32]): 0.06 µg/mL (≈ 0.102 µM); MIC (Streptococcus pneumoniae [33]): 0.03 µg/mL (≈ 0.0512 µM); MIC (Streptococcus pneumoniae [34]): 0.06 µg/mL (≈ 0.102 µM); MIC (Streptococcus pneumoniae [35]): 0.03 µg/mL (≈ 0.0512 µM) |

— ChEMBL document CHEMBL1151428, “Capability of 11 antipneumococcal antibiotics to select for resistance by multistep and single-step methodologies” (2007)
